From ChEMBL document CHEMBL1154352, “Toll-like receptor 7 selective synthetic oligoribonucleotide agonists: synthesis and structure-activity relationship studies” (J Med Chem, 2009)
Calls of active or inactive are those of the source. The calls are words filed in the database; no cut-off is given here.

Key:
[1] = system: PBMC; assay: Immunomodulatory activity in human PBMC assessed as induction of IL12 at 100 ug/ml after 24 hrs; assay type: functional, cell-based
In short: (§1)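 Human PBMCs plated at 5 × 10^6 cells/mL; compounds dissolved in PBS added at various concentrations, 37 °C for 24 h. Supernatant cytokines/chemokines quantified with human Luminex multiplex kit.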

[2] = target: T1, Toll-like receptor 7 (Homo sapiens) (UniProt Q9NYK1); assay: Activation of human TLR7 expressed in HEK293XL assessed as fold induction of NF-kappaB activity at 50 ug/ml after 18 hrs by reporter gene assay relative to control
T1 sequence (whole entry): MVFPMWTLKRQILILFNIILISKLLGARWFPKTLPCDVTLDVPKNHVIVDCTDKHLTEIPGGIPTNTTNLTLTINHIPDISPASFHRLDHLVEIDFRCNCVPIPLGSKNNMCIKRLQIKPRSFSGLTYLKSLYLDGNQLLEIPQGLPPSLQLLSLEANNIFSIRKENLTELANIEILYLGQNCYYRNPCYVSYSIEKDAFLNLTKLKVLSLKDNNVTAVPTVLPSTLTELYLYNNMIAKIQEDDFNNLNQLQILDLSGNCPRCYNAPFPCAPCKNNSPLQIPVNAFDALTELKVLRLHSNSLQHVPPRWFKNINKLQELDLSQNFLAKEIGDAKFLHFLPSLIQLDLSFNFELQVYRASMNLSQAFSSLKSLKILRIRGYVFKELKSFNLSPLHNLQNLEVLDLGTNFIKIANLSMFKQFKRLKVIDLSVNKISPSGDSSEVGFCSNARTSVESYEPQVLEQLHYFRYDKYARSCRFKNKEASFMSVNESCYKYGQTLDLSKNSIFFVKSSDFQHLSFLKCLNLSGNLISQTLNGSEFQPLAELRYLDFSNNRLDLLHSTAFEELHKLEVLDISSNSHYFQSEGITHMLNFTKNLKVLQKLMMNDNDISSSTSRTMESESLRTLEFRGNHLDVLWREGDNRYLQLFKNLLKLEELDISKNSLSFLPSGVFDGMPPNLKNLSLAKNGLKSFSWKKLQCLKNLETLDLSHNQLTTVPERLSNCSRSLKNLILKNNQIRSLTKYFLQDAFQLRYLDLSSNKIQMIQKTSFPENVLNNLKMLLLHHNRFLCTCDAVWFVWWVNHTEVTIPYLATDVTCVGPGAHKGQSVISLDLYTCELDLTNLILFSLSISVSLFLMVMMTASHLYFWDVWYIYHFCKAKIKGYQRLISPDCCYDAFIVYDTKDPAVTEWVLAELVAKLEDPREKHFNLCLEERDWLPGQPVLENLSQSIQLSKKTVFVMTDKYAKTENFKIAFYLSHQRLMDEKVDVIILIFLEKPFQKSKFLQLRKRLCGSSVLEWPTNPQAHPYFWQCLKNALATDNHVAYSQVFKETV
In short: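 HEK293 cells stably expressing human TLR7 or TLR8, transiently transfected with SEAP reporter plasmid; medium replaced, SIMRA compounds added, 18 h incubation. Supernatant SEAP measured by QuantiBlue; expressed as fold increase in NF-κB activity over PBS control. Tabulated data at 50 μg/mL, representative of three independent experiments.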

[3] = target: T2, Toll-like receptor 9 (Mus musculus) (UniProt Q9EQU3); assay: Activation of mouse TLR9 expressed in HEK293 assessed as induction of NF-kappaB activity reporter gene assay; assay type: cell-based
T2 sequence (whole entry): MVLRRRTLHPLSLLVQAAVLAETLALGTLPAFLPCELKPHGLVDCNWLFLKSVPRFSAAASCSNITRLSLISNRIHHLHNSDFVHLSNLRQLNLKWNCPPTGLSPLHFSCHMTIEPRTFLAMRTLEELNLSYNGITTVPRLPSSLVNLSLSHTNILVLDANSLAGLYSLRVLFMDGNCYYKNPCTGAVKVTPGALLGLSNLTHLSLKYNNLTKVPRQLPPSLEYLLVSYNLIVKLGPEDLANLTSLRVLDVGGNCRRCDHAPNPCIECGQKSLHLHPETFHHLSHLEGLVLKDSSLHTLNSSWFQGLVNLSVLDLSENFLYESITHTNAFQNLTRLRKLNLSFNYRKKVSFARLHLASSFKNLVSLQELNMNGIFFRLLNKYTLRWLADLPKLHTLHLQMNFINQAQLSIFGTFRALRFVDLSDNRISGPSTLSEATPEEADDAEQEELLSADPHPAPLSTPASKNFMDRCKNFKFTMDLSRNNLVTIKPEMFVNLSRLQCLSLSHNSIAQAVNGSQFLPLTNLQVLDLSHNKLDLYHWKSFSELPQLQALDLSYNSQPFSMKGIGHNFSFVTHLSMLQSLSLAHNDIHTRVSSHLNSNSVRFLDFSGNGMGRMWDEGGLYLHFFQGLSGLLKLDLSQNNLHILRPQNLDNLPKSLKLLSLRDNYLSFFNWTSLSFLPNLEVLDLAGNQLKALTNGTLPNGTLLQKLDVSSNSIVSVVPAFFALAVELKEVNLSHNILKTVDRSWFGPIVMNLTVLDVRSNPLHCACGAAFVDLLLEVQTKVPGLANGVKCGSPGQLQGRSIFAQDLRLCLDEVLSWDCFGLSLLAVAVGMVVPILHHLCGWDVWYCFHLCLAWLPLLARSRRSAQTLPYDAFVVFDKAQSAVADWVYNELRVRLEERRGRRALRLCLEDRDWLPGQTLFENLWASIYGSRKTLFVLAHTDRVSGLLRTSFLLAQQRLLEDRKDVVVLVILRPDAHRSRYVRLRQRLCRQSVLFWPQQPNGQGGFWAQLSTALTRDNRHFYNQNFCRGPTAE

[4] = system: PBMC; assay: Immunomodulatory activity in human PBMC assessed as induction of IFN-alpha at 100 ug/ml after 24 hrs
[5] = system: Splenocyte; assay: Immunomodulatory activity in C57BL/6 mouse splenocytes bearing TLR7 receptor assessed as IL6 release at 100 ug/ml after 24 hrs by ELISA; assay type: functional, cell-based
In short: (§2)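 C57BL/6 splenocytes in RPMI 1640 with 10% FBS, penicillin/streptomycin, 2 mM L-glutamine, plated at 5 × 10^6 cells/mL; compounds in PBS added, 37 °C for 24 h. Supernatant IL-12 and IL-6 by ELISA; representative of three independent experiments.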

[6] = system: PBMC; assay: Immunomodulatory activity in human PBMC assessed as induction of TNFalpha at 100 ug/ml after 24 hrs; assay type: functional, cell-based; in short: as §1
[7] = species on record: Homo sapiens; assay: Ratio of human TLR7 activity to human TLR8 activity
In short: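 TLR7/TLR8 ratio computed from fold NF-κB (SEAP reporter) activation in HEK293 cells stably expressing human TLR7 versus TLR8, compounds at 50 μg/mL, 18 h exposure; representative of three independent experiments.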

[8] = system: Splenocyte; assay: Immunomodulatory activity in C57BL/6 mouse splenocytes bearing TLR7 receptor assessed as IL12 release at 100 ug/ml after 24 hrs by ELISA; assay type: functional, cell-based; in short: as §2

## Nc1ccn([C@@H]2O[C@H](CO)[C@@H](OP(=O)(S)OC[C@H]3O[C@@H](n4ccc(=O)[nH]c4=O)[C@H](O)[C@@H]3OP(=O)(S)OC[C@H]3O[C@@H](n4ccc5c(=O)[nH]c(N)nc54)[C@H](O)[C@@H]3OP(=O)(S)OC[C@H]3O[C@@H](n4cnc5c(N)ncnc54)[C@H](O)[C@@H]3OP(=O)(S)OC[C@H]3O[C@@H](n4ccc5c(=O)[nH]c(N)nc54)[C@H](O)[C@@H]3OP(=O)(S)OC[C@H]3O[C@@H](n4cnc5c(N)ncnc54)[C@H](O)[C@@H]3OP(=O)(S)OC[C@H]3O[C@@H](n4cnc5c(N)ncnc54)[C@H](O)[C@@H]3OP(=O)(S)OC[C@H]3O[C@@H](n4ccc5c(=O)[nH]c(N)nc54)[C@H](O)[C@@H]3OP(=O)(S)OC[C@H]3O[C@@H](n4ccc(N)nc4=O)[C@H](O)[C@@H]3OP(=O)(S)OC[C@H]3O[C@@H](n4ccc(=O)[nH]c4=O)[C@H](O)[C@@H]3OP(=O)(S)OC[C@H]3O[C@@H](n4ccc(=O)[nH]c4=O)[C@H](O)[C@@H]3OP(=O)(S)OCC(O)COP(=O)(S)O[C@H]3[C@@H](O)[C@H](n4ccc(=O)[nH]c4=O)O[C@@H]3COP(=O)(S)O[C@H]3[C@@H](O)[C@H](n4ccc(=O)[nH]c4=O)O[C@@H]3COP(=O)(S)O[C@H]3[C@@H](O)[C@H](n4ccc(N)nc4=O)O[C@@H]3COP(=O)(S)O[C@H]3[C@@H](O)[C@H](n4ccc5c(=O)[nH]c(N)nc54)O[C@@H]3COP(=O)(S)O[C@H]3[C@@H](O)[C@H](n4cnc5c(N)ncnc54)O[C@@H]3COP(=O)(S)O[C@H]3[C@@H](O)[C@H](n4cnc5c(N)ncnc54)O[C@@H]3COP(=O)(S)O[C@H]3[C@@H](O)[C@H](n4ccc5c(=O)[nH]c(N)nc54)O[C@@H]3COP(=O)(S)O[C@H]3[C@@H](O)[C@H](n4cnc5c(N)ncnc54)O[C@@H]3COP(=O)(S)O[C@H]3[C@@H](O)[C@H](n4ccc5c(=O)[nH]c(N)nc54)O[C@@H]3COP(=O)(S)O[C@H]3[C@@H](O)[C@H](n4ccc(=O)[nH]c4=O)O[C@@H]3COP(=O)(S)O[C@H]3[C@@H](O)[C@H](n4ccc(N)nc4=O)O[C@@H]3CO)[C@H]2O)c(=O)n1 (stereo partly drawn)
[1]
  Activity: 1750 pg/mL
[2]
  fold change (FC): 27.6
[3]
  Activity: inactive
[4]
  IFN-alpha: 123 pg/mL
[5]
  Activity: Active
[6]
  Activity: 818 pg/mL
[7]
  Ratio: 69
[8]
  Activity: Active
